Test results from ChEMBL document CHEMBL3098049, “Concise synthesis and biological evaluation of 2-Aroyl-5-amino benzo[b]thiophene derivatives as a novel class of potent antimitotic agents” (J Med Chem, 2013).
Calls of active or inactive are those of the source. The rule behind the calls is not given here.

Columns and labels:
[1] = Cytotoxicity against human Molt4/C8 cells assessed as growth inhibition after 48 hrs by coulter counting analysis; type: functional, cell-based; conditions: MOLT-4, 48 h
Procedure, shortened: (§1)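 Cells suspended at (3−5) × 10⁵ cells/mL and mixed 1:1 with compound dilutions. Incubated 48 h at 37 °C, counted with a Coulter counter. IC₅₀ = concentration inhibiting proliferation by 50%. Mean of at least three independent experiments.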

[2] = Cytotoxicity against human CEM/0 cells assessed as growth inhibition after 48 hrs by coulter counting analysis; type: functional, cell-based; conditions: CCRF-CEM
[3] = tested on: HeLa; test: Cytotoxicity against human HeLa cells assessed as growth inhibition after 48 hrs by coulter counting analysis; type: functional, cell-based
[4] = tested on: L1210; test: Cytotoxicity against mouse L1210 cells assessed as growth inhibition after 48 hrs by coulter counting analysis; type: functional, cell-based; conditions: L1210, 48 h; procedure, shortened: as §1
[5] = Cytotoxicity against mouse FM3A/0 cells assessed as growth inhibition after 48 hrs by coulter counting analysis; type: functional, cell-based; conditions: FM3A/0, 48 h
[6] = Inhibition of bovine brain tubulin polymerization preincubated for 15 mins followed by GTP addition measured for 20 mins by turbidometric analysis; set-up: species or system Bos taurus
[7] = target: T1, Tubulin (Homo sapiens) (UniProt P68371+Q9H4B7+P0DPH7+P68366+Q13509+Q71U36+P04350+Q3ZCM7+P07437+P68363+Q9BQE3+Q6PEY2+Q13885+Q9BVA1+Q9BUF5); test: Displacement of [3H]-colchicine from tubulin (unknown origin) at 5 uM after 10 mins relative to control; type: protein-complex assay
[8] = tested on: MNNG-HOS; test: Antitumor activity against human MNNG-HOS cells xenografted in Balb/c-nu mouse assessed as reduction in tumor weight at 50 mg/kg, ip administered once every 3 days for 9 days measured after day 18; type: functional, organism-based; set-up: dose 50 mg/kg; conditions: HOS-TE85
Procedure, shortened: (§2)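 MNNG/HOS osteosarcoma cells grown to exponential phase, suspended in FBS-free MEM (10⁷ cells/mL), 0.1 mL injected into back hypodermis of nude mice. At ~100 mm³, 12 mice randomised to three groups (vehicle, CA-4P in isotonic saline, test in 5% DMSO/olive oil). 50 mg/kg ip at 0.01 mL/g on days 0, 3, 6, 9. Tumour volume and body weight tracked; tumours excised and weighed day 18; […].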

[9] = tested on: MNNG-HOS; test: Antitumor activity against human MNNG-HOS cells xenografted in Balb/c-nu mouse assessed as tumor growth inhibition at 50 mg/kg, ip administered once every 3 days for 9 days measured on day 18 relative to vehicle-treated control; type: functional; conditions: HOS-TE85, ip, route intraperitoneal, read-out: TGI; procedure, shortened: as §2
[10] = target: T1, Tubulin (Homo sapiens); test: Displacement of [3H]-colchicine from tubulin (unknown origin) at 1 uM after 10 mins relative to control; type: protein-complex assay

| Structure (SMILES) | IC50 [1] | IC50 [2] | IC50 [3] | IC50 [4] | IC50 [5] | IC50 [6] | inhibition [7] | Activity [8] | inhibition in vivo at 50 mg/kg [9] | inhibition [10] |
| --- | --- | --- | --- | --- | --- | --- | --- | --- | --- | --- |
| COc1ccc(C(=O)c2cc3cc(N)cc(OC)c3s2)cc1OC | 1700 nM | 1400 nM | 1600 nM | 1900 nM | 2200 nM |  |  |  |  |  |
| CNc1cc(OC)c2sc(C(=O)c3cc(OC)c(OC)c(OC)c3)cc2c1 | 74 nM |  | 66 nM | 67 nM | 190 nM |  |  |  |  |  |
| COc1cc(C(=O)c2cc3cc(NC(=O)CI)ccc3s2)cc(OC)c1OC | 330 nM |  | 1500 nM | 1400 nM | 2100 nM |  |  |  |  |  |
| COc1cc(C(=O)c2sc3ccccc3c2N)cc(OC)c1OC |  |  |  |  |  | 4200 nM | 39% |  |  |  |
| COc1cc(C(=O)c2cc3cc(N(C)C)cc(OC)c3s2)cc(OC)c1OC | 980 nM |  | 360 nM |  | 1100 nM |  |  |  |  |  |
| COc1cc(C(=O)c2cc3cc(NC(=O)CBr)cc(OC)c3s2)cc(OC)c1OC | 360 nM | 340 nM | 220 nM | 420 nM | 250 nM |  |  |  |  |  |
| COc1cc(C(=O)c2cc3cc(NC(=O)CCl)cc(OC)c3s2)cc(OC)c1OC | 78 nM | 72 nM | 100 nM |  | 200 nM |  |  |  |  |  |
| COc1ccc(/C=C\c2cc(OC)c(OC)c(OC)c2)cc1OP(=O)(O)O [FOSBRETABULIN DISODIUM] |  |  |  |  |  |  |  | Active | 32% |  |
| COc1cc(C(=O)c2sc3ccc(N)cc3c2C)cc(OC)c1OC | 100 nM | 72 nM | 100 nM | 8 nM | 200 nM | 1300 nM | 78% |  |  |  |
| C=C(Br)C(=O)Nc1ccc2sc(C(=O)c3cc(OC)c(OC)c(OC)c3)cc2c1 | 270 nM | 140 nM | 700 nM | 75 nM | 170 nM |  |  |  |  |  |
| COc1cc(C(=O)c2cc3cc(NC(=O)CI)cc(OC)c3s2)cc(OC)c1OC | 330 nM | 310 nM | 200 nM | 410 nM | 370 nM |  |  |  |  |  |
| COc1cc(C(=O)c2cc3cc(NC(=O)CBr)ccc3s2)cc(OC)c1OC | 960 nM | 260 nM | 1600 nM | 1400 nM | 1700 nM |  |  |  |  |  |
| COc1cc2sc(C(=O)c3cc(OC)c(OC)c(OC)c3)c(C)c2cc1N | 16 nM | 19 nM |  | 19 nM | 17 nM | 680 nM | 95% |  |  | 83% |
| COc1cc(C(=O)c2cc3cc(NC(C)=O)cc(OC)c3s2)cc(OC)c1OC | 98 nM |  | 69 nM |  | 340 nM |  |  |  |  |  |
| COc1ccc(C(=O)c2cc3cc(N)cc(OC)c3s2)cc1 | 6500 nM | 6100 nM |  | > 10000 nM | > 10000 nM |  |  |  |  |  |
| COc1cc(C(=O)c2sc3c(OC)cccc3c2N)cc(OC)c1OC |  |  |  |  |  | 2100 nM | 39% |  |  |  |
| COc1cc(C(=O)c2sc3c(OC)cc(N)cc3c2C)cc(OC)c1OC | 14 nM |  | 13 nM | 12 nM | 15 nM | 480 nM | 95% |  |  | 90% |
| COc1cc(C(=O)c2cc3cc(N)ccc3s2)cc(OC)c1OC | 18 nM | 11 nM | 13 nM | 0.78 nM | 2.8 nM | 3200 nM | 65% |  |  |  |
| C=C(Br)C(=O)Nc1cc(OC)c2sc(C(=O)c3cc(OC)c(OC)c(OC)c3)cc2c1 | 280 nM | 260 nM | 760 nM | 96 nM | 200 nM |  |  |  |  |  |
